Shown are actives, neighbours in structure and some others; about 1.8% of the full set was active somewhere.
proCasp3 act: procaspase-3 (human) activation; P42574; recombinant procaspase-3 D3A, Ac-DEVD-pNA absorbance 405 nm; activation, % at 8.5 µM; 0.11% of 330,000 active; AID 463141;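 active = activation above the mean of all tested compounds plus 3 SD, cut at about 21% in these data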;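 also: 0% = DMSO alone and 100% = DMSO wells spiked with extra 5 µM PC-3 D3A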
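Test system: Procaspase-3 D3A mutant, all three cleavage aspartates alanine | Dosing: Single dose, 8.5 µM nominal compound, 0.8% DMSO | Schedule: 1 h preincubation, 2 h reaction | Technique: 405 nm absorbance of p-nitroaniline, reads at 0 and 120 min | Repeats: One well per compound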
GSTO1 inh: blocks human GSTO1 in RBBP9 counter-screen. recombinant GSTO1, activity-based probe fluorescence polarization. inhibition, % at 5.96 µM. 1.1% of 300,000 active;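 active = inhibition above the campaign mean inhibition plus 3 SD, cut at about 35% in these data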;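 also: 0% = GSTO1-1 with DMSO and 100% = wells lacking GSTO1-1 enzyme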
proCasp7 act: counter-screen for procaspase-3 activators: activators of human procaspase-7; recombinant procaspase-7, Ac-DEVD-pNA absorbance 405 nm; D23A/D198A/D206A triple mutant, cannot self-cleave; scale: DMSO 0, 5 µM enzyme 100; activation, % at 8.5 µM; 0.093% of 330,000 active; AID 463210;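 active = percent activation above the screen-wide mean plus 3 SD, cut at about 25% in these data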
Target sequence (P55210 whole entry D23A/D198A/D206A): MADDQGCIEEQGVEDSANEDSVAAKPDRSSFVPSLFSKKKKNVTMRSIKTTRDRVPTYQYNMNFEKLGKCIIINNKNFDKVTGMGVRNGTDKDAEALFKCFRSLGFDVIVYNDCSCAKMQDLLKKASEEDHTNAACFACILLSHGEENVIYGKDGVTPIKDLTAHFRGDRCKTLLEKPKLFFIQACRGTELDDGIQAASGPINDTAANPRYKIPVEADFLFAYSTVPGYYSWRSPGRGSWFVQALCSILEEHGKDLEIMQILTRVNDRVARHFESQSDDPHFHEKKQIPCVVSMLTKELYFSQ
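Detection: p-Nitroaniline absorbance at 405 nm, read at 0 and 120 min; system: Uncleavable procaspase-7 mutant enzyme; evaluation: % activation from two-timepoint absorbance difference, scaled to controls; times: 1 h enzyme–compound preincubation and 2 h substrate reaction, both 25 °C; buffer or medium: Zinc-free HEPES pH 7.4 with 300 mM NaCl, 0.01% Triton X-100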
ZTA DNA inh: ZTA (EBV) inhibition in EBNA-1 counter-screen. ZTA-DNA binding, fluorescence polarization. P03206. inhibition, % at 11 µM. 0.15% of 320,000 active; in the data active = inhibition above about 33%
EBNA-1 inh: blocks EBNA-1 binding to DNA; EBNA-1 DNA binding, fluorescence polarization; inhibition, % at 14.8 µM; 0.34% of 300,000 active; in the data active = inhibition above about 28%
Apaf1 inhib: inhibitors of human Apaf-1 apoptosome; O14727; reconstituted apoptosome caspase-3 activity, DEVD-Rh110 fluorescence; inhibition, % at 20 µM; 0.71% of 330,000 active; AID 489030; active = inhibition of at least 40% at 20 µM;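 also: plate controls were DMSO wells for no effect and DEVD-CHO caspase inhibitor wells for full effect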
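Assay system – apoptosome proteins · Medium – Hepes buffer, pH 7.5 · Also added – cytochrome c with DEVD-Rh110 · Timing – 30 min compound preincubation, 50 min activation, room temperature · Detection – Rh110 fluorescence, excitation 480 nm, emission 540 nm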
GSTO1 confirm: GSTO1 (human) inhibition, confirmation; inhibition, % at 5.96 µM; 54% of 2,400 active; recombinant GSTO1, probe fluorescence polarization; shares compounds with GSTO1 inh;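 active = inhibition above the primary screen's cutoff, its mean inhibition plus 3 SD, cut at about 35% in these data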;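 also: loss of polarization as inhibitors block binding of rhodamine sulfonate ester activity probe; 0% = GSTO1 with DMSO and 100% = wells lacking GSTO1 enzyme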
GSTO1 recomb ABPP: inhibitors of recombinant human GSTO1. gel ABPP SE-Rh probe fluorescence. 30% of 130 active. inhibition, % at 1 µM. shares compounds with GSTO1 inh. AID 463110;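 active = inhibition of the enzyme GSTO1 above about 75%, limit read from the data; inactive = inhibition below that limit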
Active calls of the source: *; . = not tested or not shown.

SMILES	proCasp3 act	GSTO1 inh	proCasp7 act	ZTA DNA inh	EBNA-1 inh	Apaf1 inhib	GSTO1 confirm	others
Cc1ccccc1NC(=O)CN1CCOCC1	.	.	.	.	.	-16	.
Cc1cc(C)cc(-n2c(C)cc(C(=O)CSc3nnnn3C)c2C)c1	-5	49*	6	-1	1	10	43*
Clc1ncccc1-c1nnn(-c2ccccc2)n1	2	58*	2	-4	0	2	4
CC(C)(C)OC(=O)NCc1ccc(CNC(=O)c2[nH]cnc2C(=O)NC2CCN(C(=O)OC(C)(C)C)CC2)cc1	7	.	-3	4	.	24	.
CC(=O)c1cccc(N(C(=O)Cn2nnc3ccccc32)C(C(=O)NC2CCCCC2)c2cn(C)nc2C)c1 (configuration not stated)	-6	2	-5	-8	-3	1	.
O=C(CSc1nc(C(F)(F)F)cc(=O)[nH]1)Nc1ccc2c(c1)OCCO2	-1	-5	6	8	-5	-5	.
CCCCCC(=O)Nc1nc(C)c(-c2csc(Nc3cc(OC)ccc3OC)n2)s1	-5	-7	3	5	9	-8	.
Cn1c2ccc(Cl)cc2c2nc3ccccc3nc21	-4	76*	-10	-4	11	23	-4
CC(C)C(=O)Nc1ccc(NC(=S)NC(=O)c2ccccc2F)cc1	-2	-2	3	4	-4	2	.
CC(=O)C1=C(c2ccccc2)NC(=S)NC1c1ccc(O)c(O)c1 (configuration not stated)	-8	45*	-12	-6	-5	-2	7
Cc1ccc(-n2nc(C)c(C(=O)Nc3cccc(C(=O)NC4CC4)c3)n2)c(C)c1	-2	.	-2	0	.	15	.
Cc1cc(O)c(C(C)C)cc1N=Cc1ccccc1O	-3	54*	-3	-3	10	36	4
O=C1/C(=C/C=C/c2ccco2)SC(=S)N1c1ccc(O)cc1	-13	46*	-23	23	22	12	24
COc1ccc(OCCOC(=O)c2ccc(F)c(S(=O)(=O)N3CCOCC3)c2)cc1	9	.	-6	9	.	6	.
CN(C)Cc1cc(C(C)(C)C)cc(C(C)(C)C)c1O	6	5	10	18	-7	-26	.
O=C(O)c1cc(S(=O)(=O)N2CC=C(c3ccccc3)CC2)ccc1O	16	.	0	8	.	-1	.
COCCN1C=C2C(=O)C(C)(OC(=O)C3CCCC3)C(=O)C(c3ccccc3)=C2C=C1CCCC(=O)OC (configuration not stated)	-3	45*	-2	-1	9	30	26
Oc1ccc(C2CNCc3sccc32)cc1O (configuration not stated)	-21	49*	-25	14	2	1	7
O=C(CCl)Nc1cccc(Oc2ccccc2)c1	4	71*	-3	8	-14	-6	97*
Cc1cccc(C(=O)Nc2nc3ccc(S(C)(=O)=O)cc3s2)c1	.	.	.	.	.	-2	.
O=[N+]([O-])c1cc(Br)cc(C=Nc2ccc3c(c2)OCO3)c1O	-20	43*	-11	8	-6	4	38*
O=C1C2C3C=CC(C3)C2C(=O)N1Cc1ccccc1 (configuration not stated)	1	4	11	8	0	-17	.
CC(=O)Nc1nc(-c2ccc(Cl)cc2)nc(C)c1C(C)=O	7	44*	-12	6	6	14	4
COC(=O)c1cc(S(=O)(=O)NCC2CCN(CCc3cccs3)CC2)cn1C	-4	7	-7	12	-4	8	.

Bioassay records (PubChem)
